Measurements published in PMC10975593 (ACS Omega, 2024).
Like-named read-outs stand apart in the source and are kept apart here.

What was measured:
Staphylococcus aureus = assay: Disc diffusion antimicrobial test; assay type: cell-based; settings: 24 h; for zone of inhibition at 100 µg/mL: Staphylococcus aureus, read-out: zone of inhibition (diameter of inhibition)
In short: (§1)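 Disc diffusion on nutrient agar, test compound at 100 μg/mL with DMSO as solvent. Plates incubated at 37 °C for 24 h after inoculation, then zone of inhibition measured and compared with standards. Controls were DMSO, amoxicillin, ciprofloxacin and tetracycline.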

A549 cancer cell line [1] = assay: MTT assay; assay type: cell-based; settings: for IC50 / inhibition at 100 µM: Homo sapiens, A549, 72 h; for inhibition at 100 µM: read-out: experimental % of inhibition on A549 cancer cell line
In short: (§2)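 A549 in DMEM and MCF-7 in RPMI, each with 10% heat-inactivated FBS, 1% penicillin/streptomycin and 2 mmol/L glutamine at 37 °C, 5% CO2. Seeded at 2000 (A549) or 10,000 (MCF-7) cells/well and attached 24 h. Then 72 h with test compound at varying concentrations. MTT (5 mg/mL stock) added for 4 h at 37 °C, formazan dissolved in DMSO, absorbance read at 450/540 nm. Triplicates in three separate experiments.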

A549 cancer cell line [2] = settings: cited from earlier work
MCF-7 cancer cell line = assay: MTT assay; assay type: cell-based
In short: as §2

Fibro cell line = assay: % inhibition on normal cell line; assay type: cell-based; settings: for inhibition at 10 µM: read-out: %inhibition at 10 μM; for inhibition at 100 µM: read-out: %inhibition at 100 μM
PI3Kγ enzyme = PI3Kγ enzyme (Homo sapiens, UniProt P48736); assay: Adapta universal kinase assay, anti-PI3Kγ activity; assay type: biochemical
Sequence of PI3Kγ enzyme (P48736 whole entry): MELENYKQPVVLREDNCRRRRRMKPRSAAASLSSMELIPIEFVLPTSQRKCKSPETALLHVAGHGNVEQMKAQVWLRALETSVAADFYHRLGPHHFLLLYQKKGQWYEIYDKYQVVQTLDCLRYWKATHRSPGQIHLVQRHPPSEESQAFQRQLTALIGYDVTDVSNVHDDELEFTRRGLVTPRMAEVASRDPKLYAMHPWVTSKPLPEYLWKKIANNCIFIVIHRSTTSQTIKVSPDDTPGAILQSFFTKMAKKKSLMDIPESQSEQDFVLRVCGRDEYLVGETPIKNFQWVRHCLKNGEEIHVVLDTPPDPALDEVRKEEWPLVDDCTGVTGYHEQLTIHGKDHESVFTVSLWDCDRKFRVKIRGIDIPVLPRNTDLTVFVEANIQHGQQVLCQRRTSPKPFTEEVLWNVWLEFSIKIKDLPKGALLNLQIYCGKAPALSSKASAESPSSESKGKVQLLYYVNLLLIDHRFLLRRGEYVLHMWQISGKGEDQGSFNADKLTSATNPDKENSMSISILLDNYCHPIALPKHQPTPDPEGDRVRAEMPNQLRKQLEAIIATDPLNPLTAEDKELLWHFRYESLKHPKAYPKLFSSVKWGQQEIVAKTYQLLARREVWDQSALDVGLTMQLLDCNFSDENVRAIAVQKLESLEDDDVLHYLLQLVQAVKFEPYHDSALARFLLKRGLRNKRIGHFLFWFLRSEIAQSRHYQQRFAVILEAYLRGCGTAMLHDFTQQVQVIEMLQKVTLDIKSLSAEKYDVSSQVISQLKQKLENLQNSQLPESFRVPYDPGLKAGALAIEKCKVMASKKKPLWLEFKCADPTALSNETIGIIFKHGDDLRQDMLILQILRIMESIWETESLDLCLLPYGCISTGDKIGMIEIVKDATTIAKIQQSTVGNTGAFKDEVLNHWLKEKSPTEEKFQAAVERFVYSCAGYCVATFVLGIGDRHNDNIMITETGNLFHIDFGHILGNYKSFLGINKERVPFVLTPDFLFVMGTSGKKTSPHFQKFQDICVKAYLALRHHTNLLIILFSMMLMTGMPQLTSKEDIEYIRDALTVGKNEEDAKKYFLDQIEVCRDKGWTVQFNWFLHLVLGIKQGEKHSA
In short: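 Adapta ADP-detection TR-FRET immunoassay with test compound at 100 μM. The kinase reaction runs 60 min. It is then stopped by a detection solution of EDTA, europium-labelled anti-ADP antibody and Alexa Fluor 647-labelled ADP tracer. ADP formed displaces the tracer and lowers the TR-FRET signal. ADP formation is calculated from the emission ratio.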

Escherichia coli = assay: Disc diffusion antimicrobial test; assay type: cell-based; settings: 24 h; for zone of inhibition at 100 µg/mL: Escherichia coli, read-out: zone of inhibition (diameter of inhibition)
In short: as §1

[3] = read-out: % of inhibition (mean) against PI3Kγ enzyme
[4] = read-out: % of inhibition against PI3Kγ enzyme, point 1
[5] = read-out: % of inhibition against PI3Kγ enzyme, point 2

Row | Compound | inhibition at 100 µM (PI3Kγ enzyme; [3]) [%] | inhibition at 100 µM (PI3Kγ enzyme; [4]) [%] | inhibition at 100 µM (PI3Kγ enzyme; [5]) [%] | zone of inhibition at 100 µg/mL (Staphylococcus aureus) [mm] | inhibition at 100 µM (A549 cancer cell line [1]) [%] | inhibition at 10 µM (Fibro cell line) [%] | inhibition at 100 µM (Fibro cell line) [%] | zone of inhibition at 100 µg/mL (Escherichia coli) [mm] | also measured
1 | CC1(C)S[C@@H]2[C@H](NC(=O)[C@H](N)c3ccc(O)cc3)C(=O)N2[C@H]1C(=O)O [Amoxicillin, reference compound] | – | – | – | 22 | – | – | – | – | –
2 | COc1cccc2c1C(=O)c1c(O)c3c(c(O)c1C2=O)C[C@@](O)(C(=O)CO)C[C@@H]3O[C@H]1C[C@H](N)[C@H](O)[C@H](C)O1 [Doxorubicin, reference compound] | – | – | – | – | 82.2 | – | – | – | IC50 (A549 cancer cell line [1]): 16.6 µM; IC50 (A549 cancer cell line [2]; read-out: reported IC50 against A549): 0.071 µM
3 | CN(C)C1CCN(C(=O)c2ccc(NC(=O)Nc3ccc(-c4nc(N5CCOCC5)nc(N5CCOCC5)n4)cc3)cc2)CC1 [Gedatolisib, reference compound] | – | – | – | – | – | – | – | – | IC50 (MCF-7 cancer cell line; Homo sapiens, MCF7, 72 h): 13.1 µM; IC50 (A549 cancer cell line [1]): 16.5 µM; IC50 (A549 cancer cell line [2]; read-out: reported IC50): 9.05 µM
4 | O=C(CNC1CCCCC1)Nc1nc2ccccc2s1 [OMS1, N-(1,3-benzothiazol-2-yl)-2-(cyclohexylamino)acetamide] | 47 | 54 | 40 | 22 | 1.72 | 0.85 | 13 | 0 | –
5 | O=C(CNc1ccc(F)cc1)Nc1nc2ccccc2s1 [OMS3, N-(1,3-benzothiazol-2-yl)-2-(4-fluoroanilino)acetamide] | 24 | 20 | 28 | 15 | 2.8 | 10.3 | 63.8 | 0 | –
6 | O=C(CNc1ccc(I)cc1)Nc1nc2ccccc2s1 [OMS4, N-(1,3-benzothiazol-2-yl)-2-(4-iodoanilino)acetamide] | 0 | 0 | 0 | 10 | -2.32 | 1.32 | 27.6 | 0 | –
7 | CNC(=O)c1cc(Oc2ccc(NC(=O)Nc3ccc(Cl)c(C(F)(F)F)c3)cc2)ccn1 [Sorafenib, reference compound] | – | – | – | – | – | 10.7 | 26.3 | – | –
8 | N-(benzo[d]thiazol-2-yl)-2-(4-(2-oxo-2-(piperazin-1-yl)ethyl)piperazin-1-yl)acetamide [OMS15] | – | – | – | – | – | – | – | – | %inhibition at 10 μM (Fibro cell line; Fibro cell line (normal), 10 μM): 34.8%; %inhibition at 100 μM (Fibro cell line; Fibro cell line (normal), 100 μM): 70%; % of inhibition against PI3Kγ enzyme, point 1 (PI3Kγ enzyme; 100 μM): 0%; % of inhibition against PI3Kγ enzyme, point 2 (PI3Kγ enzyme; 100 μM): 0%; % of inhibition (mean) against PI3Kγ enzyme (PI3Kγ enzyme; 100 μM, mean of 2 trials): 0%; experimental % of inhibition on MCF-7 cancer cell line (MCF-7 cancer cell line; 100 μM, 72 h, MTT): –23.63%; zone of inhibition (diameter of inhibition) (Staphylococcus aureus; disc diffusion, 100 μg/mL, S. aureus): 0 mm; experimental % of inhibition on A549 cancer cell line (A549 cancer cell line [1]; 100 μM, 72 h, MTT): 56.69%; zone of inhibition (diameter of inhibition) (Escherichia coli; disc diffusion, 100 μg/mL, E. coli): 0 mm

Continued, in another order:

Row | inhibition at 100 µM (PI3Kγ enzyme; [3]) [%] | inhibition at 100 µM (PI3Kγ enzyme; [4]) [%] | inhibition at 100 µM (PI3Kγ enzyme; [5]) [%] | Compound | zone of inhibition at 100 µg/mL (Staphylococcus aureus) [mm] | inhibition at 100 µM (A549 cancer cell line [1]) [%] | inhibition at 10 µM (Fibro cell line) [%] | inhibition at 100 µM (Fibro cell line) [%] | zone of inhibition at 100 µg/mL (Escherichia coli) [mm] | also measured
9 | 13 | 3 | 22 | NS(=O)(=O)c1ccc(NCC(=O)Nc2nc3ccccc3s2)cc1 [OMS6, N-(1,3-benzothiazol-2-yl)-2-(4-sulfamoylanilino)acetamide] | 0 | 39.6 | 1.52 | 62.7 | 0 | –
10 | 25 | 29 | 22 | N=C(N)NS(=O)(=O)c1ccc(NCC(=O)Nc2nc3ccccc3s2)cc1 [OMS7, N-(1,3-benzothiazol-2-yl)-2-[4-(carbamimidoylsulfamoyl)anilino]acetamide] | 0 | -3.59 | 1.88 | 16.4 | 0 | –
11 | 0 | 0 | 0 | O=C(CNc1ccc(S(=O)(=O)Nc2ccccn2)cc1)Nc1nc2ccccc2s1 [OMS8, N-(1,3-benzothiazol-2-yl)-2-{4-[(pyridine-2-yl)sulfamoyl]anilino}acetamide] | 0 | 11.2 | 8.62 | 43.3 | 0 | –
12 | 2 | 0 | 3 | O=C(CN1CCOCC1)Nc1nc2ccccc2s1 [OMS9, N-(1,3-benzothiazol-2-yl)-2-(morpholin-4-yl)acetamide] | 0 | 17.2 | 11.8 | 3.11 | 0 | –
13 | 2 | 3 | 0 | O=C(CN1CCN(c2cccc(O)c2)CC1)Nc1nc2ccccc2s1 [OMS10, N-(1,3-benzothiazol-2-yl)-2-[4-(3-hydroxyphenyl)piperazin-1-yl]acetamide] | 11 | 38.1 | 15.9 | 44.1 | 0 | –
14 | 3 | 6 | 0 | O=C(CN1CCN(c2ccc([N+](=O)[O-])cc2)CC1)Nc1nc2ccccc2s1 [OMS11, N-(1,3-benzothiazol-2-yl)-2-[4-(4-nitrophenyl)piperazin-1-yl]acetamide] | 0 | 22 | 21.3 | 19.2 | 0 | –
15 | 16 | 28 | 4 | O=C(CN1CCN(c2ccccc2O)CC1)Nc1nc2ccccc2s1 [OMS12, N-(1,3-benzothiazol-2-yl)-2-[4-(2-hydroxyphenyl)piperazin-1-yl]acetamide] | 20 | 48.5 | 24.3 | 22.2 | 0 | –
16 | 3 | -2 | 8 | O=C(CN1CCN(c2ccccn2)CC1)Nc1nc2ccccc2s1 [OMS13, N-(1,3-benzothiazol-2-yl)-2-[4-(pyridin-2-yl)piperazin-1-yl]acetamide] | 0 | 26.9 | 21.1 | 13.8 | 0 | –
17 | 1 | 2 | 0 | O=C(CN1CCN(CC(=O)Nc2nc3ccccc3s2)CC1)Nc1nc2ccccc2s1 [OMS16, 2,2′-(piperazine-1,4-diyl)bis(N-(benzo[d]thiazol-2-yl)acetamide)] | 0 | 56.6 | 53.8 | 70.1 | 0 | –
